Source: ChEMBL document CHEMBL1142225, “Inhibiting HIV-1 integrase by shifting its oligomerization equilibrium” (Proc Natl Acad Sci U S A, 2007)
Calls of active or inactive are those of the source. The rule behind the calls is not given here.

Tests used:
[1] = molecular target: Human immunodeficiency virus type 1 integrase (Human immunodeficiency virus 1, UniProt Q7ZJM1); test: Binding affinity to HIV1 integrase tetrameric form by fluorescence anisotrophy
Method in brief: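 Fluorescence anisotropy at 10°C in 20 mM Tris pH 7.4/185 mM NaCl (ionic strength 190 mM). His-tagged IN was titrated into fluorescein-labeled LEDGF/p75 peptide (0.05–0.1 μM) in 20 aliquots at 1-min intervals. Excitation was 480 nm and emission 530 nm. Kd was obtained from a Hill-equation fit.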

[2] = molecular target: Human immunodeficiency virus type 1 integrase (Human immunodeficiency virus 1) (UniProt Q7ZJM1); test: Inhibition of HIV1 integrase binding to LTR DNA by fluorescence anisotrophy
Method in brief: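 Competition anisotropy at 10°C in 20 mM Tris pH 7.4/185 mM NaCl. LEDGF/p75 peptide (500 nM) was preincubated 0.5 h with His-tagged IN (4 μM), then titrated into fluorescein-labeled 36-mer HIV-1 LTR DNA (10 nM). Excitation 480 nm, emission 530 nm.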

[3] = molecular target: Human immunodeficiency virus type 1 integrase (Human immunodeficiency virus 1) (UniProt Q7ZJM1); test: Inhibition of HIV1 integrase 3'-end processing activity
[4] = system: Human immunodeficiency virus 1; test: Inhibition of HIV1 Tat-mediated HIV1 reporter gene expression in human TZM-bl HeLa MAGI cells; format: functional, organism-based
Method in brief: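 TZM-bl (HeLa MAGI) cells carrying a Tat/TAR-driven β-galactosidase reporter were grown in DMEM with 10% FCS, seeded at 10 × 10^3 cells per well, and infected with HIV-1 at equal MOI. Read-out was reporter expression by MAGI assay.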

[5] = system: Human immunodeficiency virus 1; test: Inhibition of HIV1 replication in human H9 cells assessed as reduction of p24 protein level after 10 days; format: functional, organism-based
Method in brief: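 H9 T-lymphoid cells were preincubated 2 h with compound, then infected with wild-type HIV-1 HXB2 at MOI 0.1 (1 h adsorption at 37°C, then washed). Cells were cultured 10 days, and p24 released into the medium was measured by capture assay.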

[6] = system: Human immunodeficiency virus 1; test: Inhibition of HIV1 genome integration assessed as integrated viral DNA level at 2.5 uM by RT-PCR method; format: functional
Method in brief: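 Integrated proviral DNA in infected cells was measured by nested real-time PCR. The second round used SYBR green with 300 nM primers and 50 cycles (95°C 15 s, 60°C 60 s). Quantification used a standard curve from full-length HIV-1 HXB2 plasmid (5 ng–0.25 fg). Samples were run in quadruplicate. Results are expressed as percentage of integrated viral DNA.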

HeLa = test: Toxicity against human HeLa cells by MTT method; format: cell-based
[7] = system: Human immunodeficiency virus 1; test: Effect on HIV1 replication in sup T1 cells assessed as total reverse transcribed viral DNA level at 12.5 uM by PCR; format: functional, organism-based
Method in brief: (§1)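 Sup T1 cells (RPMI 1640, 10% FCS) were pretreated 2 h with compound, then infected with HIV-1 Δenv/VSV-G (HXB2 backbone) at MOI 2 for 6 h. Total viral DNA was detected by Gag-specific PCR on 10 ng DNA with 3.5 mM MgCl2 and 29 cycles.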

[8] = system: Human immunodeficiency virus 1; test: Inhibition of HIV1 in sup T1 cells assessed as total reverse transcribed viral DNA at 2 uM by PCR; format: functional, organism-based; method in brief: as §1
[9] = molecular target: Human immunodeficiency virus type 1 integrase (Human immunodeficiency virus 1) (UniProt Q7ZJM1); test: Inhibition of HIV1 integrase 3'-end processing activity at 21 uM
[10] = molecular target: Human immunodeficiency virus type 1 integrase (Human immunodeficiency virus 1) (UniProt Q7ZJM1); test: Inhibition of HIV1 integrase strand transfer activity in presence of LTR DNA template

Sequence of Human immunodeficiency virus type 1 integrase (Q7ZJM1 whole entry): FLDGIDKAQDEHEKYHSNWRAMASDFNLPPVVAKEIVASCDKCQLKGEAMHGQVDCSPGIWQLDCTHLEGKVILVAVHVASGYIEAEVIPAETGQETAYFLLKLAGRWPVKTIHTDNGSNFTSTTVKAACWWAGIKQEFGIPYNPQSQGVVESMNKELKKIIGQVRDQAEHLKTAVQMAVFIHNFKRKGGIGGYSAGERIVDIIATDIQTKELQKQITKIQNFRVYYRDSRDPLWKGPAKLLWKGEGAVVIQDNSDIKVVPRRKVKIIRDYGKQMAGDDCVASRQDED
Sequence of Human immunodeficiency virus type 1 integrase (Human immunodeficiency virus 1) (Q7ZJM1 as listed by the source): as the sequence (Q7ZJM1 whole entry) above

| Compound | Kd [1] | fold inhibition [2] | Activity [3] | Activity [4] | Activity [5] | inhibition at 2.5 µM [6] | Activity (HeLa) | Activity [7] | Activity [8] | Activity [2] | Activity [9] | Activity [10] |
| --- | --- | --- | --- | --- | --- | --- | --- | --- | --- | --- | --- | --- |
| H-WNSLKIDNLDV-OH | 3.7 µM | 3 fold | Active | Dose-dependent effect | Active | > 90% | Non-toxic | inactive | – | – | – | – |
| Cc1cn([C@H]2C[C@H](N=[N+]=[N-])[C@@H](CO)O2)c(=O)[nH]c1=O | – | – | – | – | – | – | – | – | Active | – | – | – |
| H-WIHAEIKNSLKIDNLDVNRCIEALD-OH | 4.4 µM | 3 fold | – | – | – | – | – | – | – | – | – | – |
| H-WKKIRRFVSQVIM-OH | 12 µM | – | Active | Dose-dependent effect | Active | > 90% | Non-toxic | inactive | – | 6 | Active | Active |
